One block for each molecule: values may come before it.
Columns and labels:
[1] = biological target: T1, CaMKIIα W403L hub (Homo sapiens, UniProt Q9UQM7, W403L); assay: Thermal shift assay; assay type: binding; conditions: DSF, mean ± SEM, n = 3
T1 sequence (Q9UQM7 345-475 W403L): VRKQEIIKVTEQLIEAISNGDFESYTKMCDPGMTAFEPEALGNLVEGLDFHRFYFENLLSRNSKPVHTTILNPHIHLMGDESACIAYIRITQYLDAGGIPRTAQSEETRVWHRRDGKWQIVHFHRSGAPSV

[2] = biological target: T1, CaMKIIα W403L hub; assay: Small-angle X-ray scattering, CaMKIIα W403L hub; conditions: CaMKIIα W403L hub 6.8 mg/mL, PIPA 200 μM
In short: (§1)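 SAXS. Purified hub constructs were buffer-exchanged by spin desalting into 20 mM MES, 150 mM NaCl, 1 mM DTT, pH 6.0, with or without 200 μM test compound, and measured as dilution series of 1–7 mg/mL protein at 20–22°C. Frames were radially averaged, buffer-subtracted and merged, scaled by concentration. Curves were fitted with dodecamer, tetradecamer, mixed or stacked-dodecamer models.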

[3] = biological target: T2, CaMKIIα WT hub (Homo sapiens, UniProt Q9UQM7); assay: Mass photometry, CaMKIIα WT hub; conditions: CaMKIIα WT hub 100–500 nM, incubated with 200 μM PIPA
T2 sequence (Q9UQM7 345-475): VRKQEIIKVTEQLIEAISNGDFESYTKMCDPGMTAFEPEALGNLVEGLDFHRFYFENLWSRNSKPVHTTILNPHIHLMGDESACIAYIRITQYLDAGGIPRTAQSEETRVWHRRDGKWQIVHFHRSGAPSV

[4] = biological target: T1, CaMKIIα W403L hub; assay: Surface plasmon resonance, immobilized CaMKIIα W403L hub; assay type: binding
In short: (§2)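 SPR at 25°C. Purified hub (WT or W403L) was amine-coupled to the sensor in 20 mM NaAc, pH 5. Test compound was injected as twofold dilutions in MES running buffer (20 mM MES, 150 mM NaCl, 1 mM DTT, pH 6), with blank and reference-surface subtraction. Equilibrium responses versus concentration were fitted to a 1:1 Langmuir isotherm for KD. Independent experiments: WT n = 3, W403L n = 2.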

[5] = biological target: T3, CaMKIIα 6x hub (Homo sapiens, UniProt Q9UQM7, E355Q/F467M/I414M/I464H/T354N/T412N); assay: Intrinsic tryptophan fluorescence assay; assay type: binding; conditions: pIC50, quenching of intrinsic tryptophan fluorescence, purified CaMKIIα 6x hub
T3 sequence (Q9UQM7 345-475 T354N/E355Q/T412N/I414M/I464H/F467M): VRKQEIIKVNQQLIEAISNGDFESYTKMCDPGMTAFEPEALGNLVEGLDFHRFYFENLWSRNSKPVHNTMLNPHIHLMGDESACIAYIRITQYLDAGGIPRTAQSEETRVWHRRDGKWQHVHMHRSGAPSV
In short: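 Purified human CaMKIIα 6x hub (residues 345–475 with six stabilising mutations). Intrinsic Trp fluorescence was read at 25°C across a test compound series (e.g. 0.43–12.1 μM). Signals were background-corrected for compound in buffer, then normalised between hub alone and the high-concentration plateau. IC50 came from a variable-slope log(inhibitor)-response fit of pooled data, n = 3.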

[6] = biological target: T3, CaMKIIα 6x hub; assay: Small-angle X-ray scattering, CaMKIIα 6x hub; conditions: CaMKIIα 6x hub 6.7 mg/mL, PIPA 200 μM
In short: as §1

[7] = biological target: T2, CaMKIIα WT hub; assay: Small-angle X-ray scattering, CaMKIIα WT hub; conditions: CaMKIIα WT hub 1.2–3.9 mg/mL; PIPA 200 μM, HOCPCA 1000 μM, 5-HDC 100 μM
[8] = biological target: T2, CaMKIIα WT hub; assay: Surface plasmon resonance, immobilized CaMKIIα WT hub; assay type: binding
In short: as §2

[9] = biological target: T1, CaMKIIα W403L hub; assay: Mass photometry, CaMKIIα W403L hub; conditions: CaMKIIα W403L hub 100–500 nM, incubated with 200 μM PIPA
In short: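 Mass photometry. The instrument was calibrated with apoferritin, BSA and […]. Purified W403L hub (1.5 mg/mL) was incubated 90 min with 200 μM test compound, then desalted into MES buffer (20 mM MES, 150 mM NaCl, 1 mM DTT, pH 6.0) plus compound. It was diluted to 500, 200 and 100 nM and recorded for 60 s, with a buffer blank before each run. Single-molecule mass histograms were built.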

[10] = biological target: T2, CaMKIIα WT hub; assay: Thermal shift assay; assay type: binding; conditions: for maximum ∆Tm: DSF, mean ± SEM, n = 3
[11] = biological target: GHB binding site; conditions: low-affinity; ref Wellendorph et al., 2009; cited from earlier work
[12] = biological target: CaMKIIα holoenzyme (Homo sapiens, UniProt Q9UQM7); assay: ADP-Glo kinase assay, syntide-2 phosphorylation; assay type: biochemical; conditions: sub-maximal (30 nM) CaM; concentrations up to 5–10 mM
[13] = biological target: human CaMKIIα W403L hub domain (human) (UniProt Q9UQM7); assay: mass photometry
[14] = biological target: the molecule itself; assay: SAXS

Sequence of CaMKIIα holoenzyme (Q9UQM7 whole entry, the tested form may be a part): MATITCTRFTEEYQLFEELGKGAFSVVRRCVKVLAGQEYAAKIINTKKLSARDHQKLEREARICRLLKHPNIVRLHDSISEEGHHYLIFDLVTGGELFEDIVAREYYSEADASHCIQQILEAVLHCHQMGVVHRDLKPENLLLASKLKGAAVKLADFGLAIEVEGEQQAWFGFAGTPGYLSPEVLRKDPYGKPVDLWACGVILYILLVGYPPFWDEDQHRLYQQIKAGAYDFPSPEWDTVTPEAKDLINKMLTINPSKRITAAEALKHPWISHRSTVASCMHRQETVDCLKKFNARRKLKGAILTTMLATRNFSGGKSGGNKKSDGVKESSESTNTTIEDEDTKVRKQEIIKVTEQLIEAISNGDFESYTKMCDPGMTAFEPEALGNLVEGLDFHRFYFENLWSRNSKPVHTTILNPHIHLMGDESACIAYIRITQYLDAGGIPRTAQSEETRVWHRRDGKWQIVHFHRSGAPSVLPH

maximum ∆Tm [1]: 24.5 ± 0.4 °C | self-association of hub (SAXS) [2]: no self‐association was detected | Kd [4]: 2800 ± 130 nM | IC50 [5]: 5010 nM | self-association of hub (SAXS) [6]: no self‐association was detected | self-association / oligomeric state of hub (SAXS) [7]: induced self‐association | Kd [8]: 2900 ± 600 nM | change in MW (mass photometry) [9]: did not display any change in MW | maximum ∆Tm [10]: 13.04 ± 0.09 °C | maximum ∆Tm less compared to 5-HDC ([10]; difference PIPA vs 5-HDC): 10.7 °C
Molecule: O=C(O)Cc1cn2nc(-c3ccc(Cl)cc3)ccc2n1 [PIPA, 2‐(6‐(4‐chlorophenyl)imidazo[1,2‐b]pyridazine‐2‐yl)acetic acid]
molecular weight species (mass photometry) [3]: displayed a shoulder on the main peak around 220 kDa as well as a much larger species at 372 kDa

Molecule: CC(=O)O [acetate]
Ki [11]: > 100000 nM | effect on syntide-2 substrate phosphorylation [12]: neither of the compounds affected substrate phosphorylation

stoichiometry N [13]: 12
Molecule: human CaMKIIα W403L hub domain (from UniProt Q9UQM7 345-475) (domain or fragment)

Molecule: O=C(O)C1=CC(O)CC1 (stereo not shown) [HOCPCA, 3‐hydroxycyclopent‐1‐enecarboxylic acid, reference compound]
maximum ∆Tm [1]: 15.2 ± 1.0 °C | effect on syntide-2 substrate phosphorylation [12]: neither of the compounds affected substrate phosphorylation | self-association / oligomeric state of hub (SAXS) [7]: not observed | maximum ∆Tm [10]: 11.5 ± 0.6 °C

B1: human CaMKIIα wild-type (WT) hub domain (domain or fragment, UniProt Q9UQM7 345-475, looked up)
chain: VRKQEIIKVTEQLIEAISNGDFESYTKMCDPGMTAFEPEALGNLVEGLDFHRFYFENLWSRNSKPVHTTILNPHIHLMGDESACIAYIRITQYLDAGGIPRTAQSEETRVWHRRDGKWQIVHFHRSGAPSV
stoichiometry N [14]: 12

Source: publication PMC11400628 (Protein Science : A Publication of the Protein Society, 2024)
